Results: ChEMBL document CHEMBL1795244, “Preliminary evaluation of a 3H imidazoquinoline library as dual TLR7/TLR8 antagonists” (Bioorg Med Chem, 2011)
Activity calls are given as the source filed them. The calls are words filed in the database; no cut-off is given here.

Experiments:
Toll-like receptor 8 = molecular target: T1, Toll-like receptor 8 (Homo sapiens, UniProt Q9NR97); experiment: Antagonist activity at TLR8 expressed in HEK293 cells co-transfected with NF-kappaB/sAP gene assessed as inhibition of CL075-induced NF-kappaB activation by reporter gene assay; type: functional, cell-based
T1 sequence (Q9NR97 whole entry): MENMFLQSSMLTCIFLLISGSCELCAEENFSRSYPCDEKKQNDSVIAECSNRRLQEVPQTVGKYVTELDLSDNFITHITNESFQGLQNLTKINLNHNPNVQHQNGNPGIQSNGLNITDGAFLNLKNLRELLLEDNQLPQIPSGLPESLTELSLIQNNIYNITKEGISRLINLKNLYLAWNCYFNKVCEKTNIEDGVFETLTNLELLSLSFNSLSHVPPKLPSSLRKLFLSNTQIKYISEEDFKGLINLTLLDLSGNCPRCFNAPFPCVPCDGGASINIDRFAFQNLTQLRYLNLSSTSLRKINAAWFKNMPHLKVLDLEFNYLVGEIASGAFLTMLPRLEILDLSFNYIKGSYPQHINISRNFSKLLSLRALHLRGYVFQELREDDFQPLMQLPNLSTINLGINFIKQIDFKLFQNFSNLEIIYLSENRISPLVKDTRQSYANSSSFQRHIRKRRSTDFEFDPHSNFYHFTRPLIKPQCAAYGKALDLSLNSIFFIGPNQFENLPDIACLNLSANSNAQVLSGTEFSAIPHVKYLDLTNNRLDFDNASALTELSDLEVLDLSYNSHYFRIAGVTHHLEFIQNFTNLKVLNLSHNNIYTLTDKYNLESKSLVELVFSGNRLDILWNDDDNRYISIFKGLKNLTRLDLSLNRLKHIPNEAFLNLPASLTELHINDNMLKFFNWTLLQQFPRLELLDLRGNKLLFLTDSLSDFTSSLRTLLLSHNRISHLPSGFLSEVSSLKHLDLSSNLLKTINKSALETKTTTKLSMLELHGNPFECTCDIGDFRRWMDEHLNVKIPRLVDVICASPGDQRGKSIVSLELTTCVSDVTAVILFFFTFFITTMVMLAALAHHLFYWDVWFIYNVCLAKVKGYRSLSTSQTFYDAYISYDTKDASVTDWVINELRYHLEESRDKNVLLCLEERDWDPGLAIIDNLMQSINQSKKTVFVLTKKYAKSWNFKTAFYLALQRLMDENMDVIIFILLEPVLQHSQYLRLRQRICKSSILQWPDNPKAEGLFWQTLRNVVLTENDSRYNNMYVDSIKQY

Toll-like receptor 7 [1] = molecular target: T2, Toll-like receptor 7 (Homo sapiens, UniProt Q9NYK1); experiment: Antagonist activity at TLR7 expressed in HEK293 cells co-transfected with NF-kappaB/sAP gene assessed as inhibition of 1 ug/ml of gardiquimod-induced NF-kappaB activation by reporter gene assay; type: functional, cell-based
T2 sequence (Q9NYK1 whole entry): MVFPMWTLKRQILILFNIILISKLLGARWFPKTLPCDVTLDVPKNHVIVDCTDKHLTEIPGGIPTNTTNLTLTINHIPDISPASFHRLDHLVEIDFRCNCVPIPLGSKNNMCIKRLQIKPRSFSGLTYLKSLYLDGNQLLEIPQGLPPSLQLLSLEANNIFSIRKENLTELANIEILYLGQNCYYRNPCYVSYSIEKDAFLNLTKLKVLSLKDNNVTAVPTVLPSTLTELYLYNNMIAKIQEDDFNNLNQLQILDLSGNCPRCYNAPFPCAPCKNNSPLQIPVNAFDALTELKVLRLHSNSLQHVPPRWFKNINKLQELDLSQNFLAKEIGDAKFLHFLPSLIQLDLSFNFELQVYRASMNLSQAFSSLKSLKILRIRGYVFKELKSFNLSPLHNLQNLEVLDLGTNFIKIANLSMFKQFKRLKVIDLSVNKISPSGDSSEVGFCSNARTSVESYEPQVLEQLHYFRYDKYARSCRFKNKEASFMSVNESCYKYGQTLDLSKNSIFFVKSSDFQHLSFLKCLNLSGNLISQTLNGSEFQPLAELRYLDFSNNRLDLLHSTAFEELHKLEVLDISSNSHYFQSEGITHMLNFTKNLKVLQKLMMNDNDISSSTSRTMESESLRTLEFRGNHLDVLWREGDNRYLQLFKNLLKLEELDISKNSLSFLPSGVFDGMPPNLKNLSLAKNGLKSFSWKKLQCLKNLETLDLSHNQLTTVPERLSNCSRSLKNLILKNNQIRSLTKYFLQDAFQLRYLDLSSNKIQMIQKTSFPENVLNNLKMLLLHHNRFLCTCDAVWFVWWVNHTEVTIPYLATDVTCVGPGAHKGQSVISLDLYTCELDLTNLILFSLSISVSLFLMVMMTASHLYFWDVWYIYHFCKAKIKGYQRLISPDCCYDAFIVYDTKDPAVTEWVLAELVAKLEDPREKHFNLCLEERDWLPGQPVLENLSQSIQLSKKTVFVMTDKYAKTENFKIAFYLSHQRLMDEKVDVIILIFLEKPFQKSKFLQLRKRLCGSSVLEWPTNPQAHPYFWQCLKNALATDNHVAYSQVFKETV
Outline: (§1)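 HEK-Blue-7 cells (HEK293 stably carrying TLR7 plus NF-κB/AP-1-driven secreted alkaline phosphatase), kept in selection medium with zeocin and normocin. Seeded at ~10⁵ cells/mL and grown to confluency, then stimulated with gardiquimod 1 μg/mL while serially diluted compounds were added at the same time (highest 250 μM). Incubated overnight; supernatant sAP read with chromogen at 620 nm; duplicates or quadruplicates.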

[2] = molecular target: T3, Toll-like receptor 7 (Homo sapiens) (UniProt Q9NYK1); experiment: Antagonist activity at TLR7 expressed in HEK293 cells co-transfected with NF-kappaB/sAP gene assessed as inhibition of gardiquimod-induced NF-kappaB activation at 250 uM by reporter gene assay; type: functional, cell-based; outline: as §1
T3 sequence (whole entry): T2 sequence (Q9NYK1 whole entry)

Toll-like receptor 7 [3] = molecular target: T2, Toll-like receptor 7; experiment: Antagonist activity at TLR7 expressed in HEK293 cells co-transfected with NF-kappaB/sAP gene assessed as inhibition of 250 ng/ml of gardiquimod-induced NF-kappaB activation by reporter gene assay
[4] = molecular target: Toll-like receptor 8 (Homo sapiens) (UniProt Q9NR97); experiment: Antagonist activity at TLR8 expressed in HEK293 cells co-transfected with NF-kappaB/sAP gene assessed as inhibition of CL075-induced NF-kappaB activation at 250 uM by reporter gene assay

Compound | IC50 (Toll-like receptor 8) [µM] | IC50 (Toll-like receptor 7 [1]) [µM] | inhibition [2] | IC50 (Toll-like receptor 7 [3]) [µM] | inhibition [4]
CCNCc1nc2c3ccccc3ncc2n1Cc1ccc(OC)cc1 | 59.6 | 28 |  |  | 
CC(C)(O)Cn1c(-c2ccccc2)nc2c3ccccc3ncc21 | 38.4 |  | inactive |  | 
Cn1c(-c2ccccc2)nc2c3ccccc3ncc21 | 25.8 | 21.6 |  |  | 
COc1ccc(Cn2c(C3CCCCC3)nc3c4ccccc4ncc32)cc1 | 40 | 19.9 |  |  | 
C#CCn1c(CNCC)nc2c3ccccc3ncc21 | 28.1 | 26.1 |  |  | 
CCNCc1nc2c3ccccc3ncc2n1C |  | 30.4 |  |  | 
CCCCCCCCCc1nc2c3ccccc3ncc2n1CCCO | 4.81 |  | inactive |  | 
CCCCCCCCCc1nc2c3ccccc3ncc2n1C |  | 10.1 |  |  | 
C#CCn1c(-c2ccccc2)nc2c3ccccc3ncc21 | 13.7 | 14.8 |  |  | 
C#CCn1c(CCCCCCCCC)nc2c3ccccc3ncc21 | 10.1 | 8.58 |  |  | 
OCCCn1c(-c2ccccc2)nc2c3ccccc3ncc21 | 37.2 |  | inactive |  | 
OCCCn1c(C2CCCCC2)nc2c3ccccc3ncc21 | 20.3 |  | inactive |  | 
Cn1c(C2CCCCC2)nc2c3ccccc3ncc21 | 24.3 | 22 |  |  | 
CCCCCCCCCc1nc2c3ccccc3ncc2n1Cc1ccc(OC)cc1 |  | 19.4 |  |  | 
CCNCc1nc2c3ccccc3nc(NC(=O)c3ccccc3)c2n1CC(C)(C)O | 21.2 |  | inactive |  | 
COc1ccc(Cn2c(-c3ccccc3)nc3c4ccccc4[n+](Cc4ccc(OC)cc4)cc32)cc1 | 4.55 | 2.79 |  | 0.82 | 
CCNCc1nc2c3ccccc3[n+]([O-])cc2n1CC(C)(C)O | 46.5 |  | inactive |  | 
CCCCCCCCCc1nc2c3ccccc3ncc2n1CC(C)(C)O |  | 14.4 |  |  | 
C#CCn1c(C2CCCCC2)nc2c3ccccc3ncc21 | 21.1 | 21.9 |  |  | 
COc1ccc(Cn2c(-c3ccccc3)nc3c4ccccc4ncc32)cc1 |  |  | inactive |  | inactive
CCNCc1nc2c3ccccc3ncc2n1CCCO |  |  | inactive |  | inactive
CC(C)(O)Cn1c(C2CCCCC2)nc2c3ccccc3ncc21 | 38.7 |  | inactive |  | 
